Results: ChEMBL document CHEMBL3739328, “Synthesis, structure-activity relationship and biological evaluation of novel arylpiperzines as α1A/1D-AR subselective antagonists for BPH” (Bioorg Med Chem, 2015)

What was measured:
[1] = biological target: T1, Alpha-1A adrenergic receptor (Homo sapiens, UniProt P35348); test: Antagonist activity at adrenergic alpha1A receptor (unknown origin) by firefly and renilla dual glo luciferase assay
T1 sequence (P35348 whole entry): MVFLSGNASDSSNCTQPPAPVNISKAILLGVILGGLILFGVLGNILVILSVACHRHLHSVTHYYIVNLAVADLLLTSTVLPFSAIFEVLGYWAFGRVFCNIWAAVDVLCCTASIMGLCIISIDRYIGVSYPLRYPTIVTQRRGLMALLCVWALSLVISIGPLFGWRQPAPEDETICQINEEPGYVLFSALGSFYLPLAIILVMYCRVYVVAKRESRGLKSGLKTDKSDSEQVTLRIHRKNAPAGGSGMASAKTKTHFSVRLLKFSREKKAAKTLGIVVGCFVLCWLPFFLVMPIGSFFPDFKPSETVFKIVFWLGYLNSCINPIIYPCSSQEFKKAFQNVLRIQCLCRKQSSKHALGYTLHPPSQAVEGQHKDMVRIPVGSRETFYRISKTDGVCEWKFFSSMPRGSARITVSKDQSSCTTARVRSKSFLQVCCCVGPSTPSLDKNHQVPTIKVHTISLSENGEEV
Method in brief: (§1)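 Firefly and Renilla luciferase activities (RLU) were read by luminometer with the Dual-Glo kit, following the manufacturer's protocol. IC50 values were derived from three independent experiments.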

[2] = biological target: T2, Alpha-1D adrenergic receptor (Homo sapiens, UniProt P25100); test: Antagonist activity at adrenergic alpha1D receptor (unknown origin) by firefly and renilla dual glo luciferase assay; method in brief: as §1
T2 sequence (P25100 whole entry): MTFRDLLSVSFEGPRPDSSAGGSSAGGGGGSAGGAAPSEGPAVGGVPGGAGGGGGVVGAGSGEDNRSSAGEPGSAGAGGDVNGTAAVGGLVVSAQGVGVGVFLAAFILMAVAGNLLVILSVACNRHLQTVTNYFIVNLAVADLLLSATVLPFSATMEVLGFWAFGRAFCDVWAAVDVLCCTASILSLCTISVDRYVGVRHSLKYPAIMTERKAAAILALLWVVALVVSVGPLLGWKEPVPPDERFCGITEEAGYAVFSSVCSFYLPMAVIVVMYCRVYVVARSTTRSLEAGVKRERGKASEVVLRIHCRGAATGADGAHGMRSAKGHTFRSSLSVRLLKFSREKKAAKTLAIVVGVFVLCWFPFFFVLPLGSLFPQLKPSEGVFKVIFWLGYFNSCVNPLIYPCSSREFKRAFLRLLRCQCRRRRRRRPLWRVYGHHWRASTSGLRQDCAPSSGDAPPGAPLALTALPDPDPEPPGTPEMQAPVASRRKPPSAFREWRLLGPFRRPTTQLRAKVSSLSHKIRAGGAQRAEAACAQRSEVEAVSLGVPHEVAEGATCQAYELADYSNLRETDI

[3] = organism: Homo sapiens; test: Selectivity ratio of IC50 for adrenergic alpha1B receptor (unknown origin) to IC50 for adrenergic alpha1D receptor (unknown origin)
[4] = biological target: T3, Alpha-1B adrenergic receptor (Homo sapiens, UniProt P35368); test: Antagonist activity at adrenergic alpha1B receptor (unknown origin) by firefly and renilla dual glo luciferase assay; method in brief: as §1
T3 sequence (P35368 whole entry): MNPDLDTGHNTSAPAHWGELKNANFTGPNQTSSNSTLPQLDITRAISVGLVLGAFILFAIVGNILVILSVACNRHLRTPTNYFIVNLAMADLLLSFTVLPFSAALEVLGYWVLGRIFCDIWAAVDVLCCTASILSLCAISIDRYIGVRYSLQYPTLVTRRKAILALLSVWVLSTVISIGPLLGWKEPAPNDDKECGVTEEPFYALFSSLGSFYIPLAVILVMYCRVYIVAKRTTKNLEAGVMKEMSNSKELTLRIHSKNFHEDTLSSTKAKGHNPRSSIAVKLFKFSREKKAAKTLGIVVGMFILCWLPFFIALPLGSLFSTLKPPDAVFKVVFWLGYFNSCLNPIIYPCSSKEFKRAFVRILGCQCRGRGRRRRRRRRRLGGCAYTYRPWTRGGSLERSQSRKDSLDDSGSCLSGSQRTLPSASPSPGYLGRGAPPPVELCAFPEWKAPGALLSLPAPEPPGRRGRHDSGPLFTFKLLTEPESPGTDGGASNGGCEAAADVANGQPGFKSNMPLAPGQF

[5] = organism: Homo sapiens; test: Selectivity ratio of IC50 for adrenergic alpha1B receptor (unknown origin) to IC50 for adrenergic alpha1A receptor (unknown origin)

SMILES | IC50 [1] [nM] | IC50 [2] [nM] | Ratio IC50 [3] | IC50 [4] [nM] | Ratio IC50 [5]
Cc1ccc(Cl)cc1N1CCN(CCc2ccc(CN3C(=O)c4ccccc4C3=O)cc2)CC1 | 34.5 | 31.3 | 1 | 31.6 | 0.9
CCOc1ccccc1N1CCN(CCc2ccc(CN3C(=O)c4ccccc4C3=O)cc2)CC1 | 32.4 | 240 | 1.8 | 433 | 13.4
O=C1c2ccccc2C(=O)N1Cc1ccc(CCN2CCN(c3ccccn3)CC2)cc1 | 49.6 | 11.3 | 1.1 | 12.6 | 0.3
Cc1ccccc1N1CCN(CCc2ccc(CN3C(=O)c4ccccc4C3=O)cc2)CC1 | 228 | 80600 | 0.01 | 949 | 4.2
O=C1c2ccccc2C(=O)N1Cc1ccc(CCN2CCN(c3ccc(F)cc3)CC2)cc1 | 229 | 122 | 5.6 | 684 | 3
O=C1c2ccccc2C(=O)N1Cc1ccc(CCN2CCN(c3ccccc3F)CC2)cc1 | 96 | 10600 | 0.2 | 1880 | 19.5
COc1ccc(N2CCN(CCc3ccc(CN4C(=O)c5ccccc5C4=O)cc3)CC2)cc1 | 885 | 1860 | 0.2 | 406 | 0.5
O=C1c2ccccc2C(=O)N1Cc1ccc(CCN2CCN(c3ccc(Cl)cc3)CC2)cc1 | 552 | 35.2 | 22.6 | 794 | 1.4
CC(=O)c1ccc(N2CCN(CCc3ccc(CN4C(=O)c5ccccc5C4=O)cc3)CC2)cc1 | 14.2 | 866 | 0.2 | 122 | 8.6
CS(=O)(=O)c1ccccc1N1CCN(CCc2ccc(CN3C(=O)c4ccccc4C3=O)cc2)CC1 | 46.4 | 10.1 | 19.8 | 199 | 4.3
O=C1c2ccccc2C(=O)N1Cc1ccc(CCN2CCN(Cc3ccccc3)CC2)cc1 | 1200 | 116 | 8.7 | 1010 | 0.8
O=C1c2ccccc2C(=O)N1Cc1ccc(CCN2CCN(c3ccc(F)cc3F)CC2)cc1 | 89.9 | 493 | 1.6 | 787 | 8.8
N#Cc1ccc(N2CCN(CCc3ccc(CN4C(=O)c5ccccc5C4=O)cc3)CC2)cc1 | 89.2 | 63.5 | 12.1 | 769 | 8.6
O=C1c2ccccc2C(=O)N1Cc1ccc(CCN2CCN(c3ccccc3C(F)(F)F)CC2)cc1 | 384 | 164 | 1.5 | 250 | 0.7

Further molecules by falling IC50 [1], results first:

IC50 [1] [nM] | IC50 [2] [nM] | Ratio IC50 [3] | IC50 [4] [nM] | Ratio IC50 [5] | SMILES
3420 | 7430 | 0.1 | 1000 | 0.3 | O=C1c2ccccc2C(=O)N1Cc1ccc(CCN2CCN(c3ccc(Br)cc3)CC2)cc1
555 | 55.2 |  | 634 |  | COc1ccccc1N1CCN(CC(O)COc2cccc3ccccc23)CC1 (stereo not drawn) [NAFTOPIDIL]
151 | 1760 | 0.5 | 875 | 5.8 | O=C1c2ccccc2C(=O)N1Cc1ccc(CCN2CCN(c3ccccc3)CC2)cc1
128 | 957 | 0.04 | 34.8 | 0.3 | N#Cc1ccc(N2CCN(CCc3ccc(CN4C(=O)c5ccccc5C4=O)cc3)CC2)c(F)c1
66.2 | 12.9 | 1.5 | 19.7 | 0.3 | O=C1c2ccccc2C(=O)N1Cc1ccc(CCN2CCN(c3ccc(C(F)(F)F)cc3)CC2)cc1
36.1 | 16.7 | 10.8 | 180 | 5 | N#Cc1ccccc1N1CCN(CCc2ccc(CN3C(=O)c4ccccc4C3=O)cc2)CC1
30.1 | 1240 | 0.08 | 101 | 3.3 | COc1ccccc1N1CCN(CCc2ccc(CN3C(=O)c4ccccc4C3=O)cc2)CC1
15.2 | 36.6 | 21.3 | 781 | 51.5 | O=C1c2ccccc2C(=O)N1Cc1ccc(CCN2CCN(c3ccccc3Cl)CC2)cc1
2.03 | 344 | 0.08 | 28.9 | 14.2 | Cc1ccc(N2CCN(CCc3ccc(CN4C(=O)c5ccccc5C4=O)cc3)CC2)cc1
